Data on 16 compounds can be found in ChEMBL document CHEMBL4229485, “The design, synthesis, and evaluation of organic dithienopyrrole-based D-π-A dyes for use as sensitizers in photodynamic therapy” (Bioorg Med Chem Lett, 2018).

Calls of active or inactive are those of the source. No cut-off for these calls is given here.

The nature of data set [1]: Dark toxicity in human HeLa cells assessed as reduction in cell viability after 48 hrs by MTT assay. The data set is classed as cell-based. A general note: Tetrazolium assays rely on reduction of a dye to a coloured formazan, in cell work by metabolically active cells.
For data set [2], the system named is HeLa. Briefly: Phototoxicity in human HeLa cells assessed as reduction in cell viability preincubated for 1 hr followed by LED light irradiation for 15 mins measured after 48 hrs by MTT assay. The data set is classed as functional, cell-based. Particulars: light or radiation study. In outline: (§1)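 HeLa cells were treated with the sensitizer and photo-irradiated. IC50 is the sensitizer concentration that reduced viability by 50%, read from semi-logarithmic dose-response plots.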

Data set [3] concerns HeLa. In words: Phototoxicity in human HeLa cells assessed as reduction in cell viability preincubated for 1 hr followed by LED light irradiation for 60 mins measured after 48 hrs by MTT assay. The data set is classed as functional, cell-based. The following applies: light or radiation study. In outline:
as §1

The next data set deals with HEK293. Briefly: Phototoxicity in HEK293 cells assessed as reduction in cell viability preincubated for 1 hr followed by LED light irradiation for 15 mins measured after 48 hrs by MTT assay. The format is functional, cell-based. Particulars: Homo sapiens, HEK293, light or radiation study.
A short description of data set [4]: Dark toxicity in HEK293 cells assessed as reduction in cell viability measured after 48 hrs by MTT assay. The data set is classed as cell-based. The following applies: human.
The nature of data set [5]: Dark toxicity in HEK293 cells assessed as inhibition of cell viability at 10 uM measured after 48 hrs by MTT assay relative to control. The format is cell-based. The following applies: human, read-out: INH.
Data set [6] is described as follows: Induction of oxidative damage to human serum albumin assessed as oxidation of tryptophan residue at 10 uM after 15 to 45 mins by fluorescence assay. The data set is classed as functional. In outline:
(§2)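 Sensitizer (10 µM) and HSA (20 µM) in PBS were irradiated with white LED light (420–750 nm, 8.0 ± 0.5 mW/cm2). Photo-oxidation of HSA's single tryptophan was followed as the loss of its intrinsic fluorescence at around 350 nm.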

Data set [7] is described as follows: Induction of oxidative damage to human serum albumin assessed as oxidation of tryptophan residue at 10 uM after 15 to 45 mins in presence of ROS quencher L-ascorbic acid by fluorescence assay. The format is functional. In outline:
as §2

Data set [8] in a line: Drug uptake in cytoplasm of human HeLa cells at 10 uM after 1 hr by Hoechst 33342 staining based confocal microscopic method. The data set is classed as ADME, subcellular.
The nature of data set [9]: Drug uptake in nucleus of human HeLa cells at 10 uM after 1 hr by Hoechst 33342 staining based confocal microscopic method. The data set is classed as ADME, subcellular.

One may read the IC50 as the concentration that gives 50% inhibition.

Turning to `COc1ccc(-c2cc3c(s2)c2sc(-c4ccc(/C=C(\C#N)C(=O)O)s4)cc2n3C(C)(C)C)cc1`, the 50% inhibitory concentration (IC50) in data set [1] was determined as 43.4 µM; in the data set on HeLa [2], 0.19 µM; with HeLa [3], 0.063 µM; in the data set on HEK293, 0.043 µM. Also, the IC50 at 48 h in [4] is greater than 10 µM. Besides, in data set [5], the cytotoxicity at 48 h, 10 µM stood at 7%. For the same compound, the result in data set [6] and in [7] was Active. Moreover, the Drug uptake entry in data set [8] and in data set [9] was “Active” in each case.

Turning to `COc1ccc(-c2cc3c(s2)c2sc(-c4ccc(/C=C5\C(=O)N(CCO)C(=O)C(C#N)=C5C)s4)cc2n3C(C)(C)C)cc1`, the 50% inhibitory concentration (IC50) was 60 µM in data set [1] and 15.9 µM in the data set on HeLa [2].

Take `CCCCN1C(=O)C(=C/C=C/C=C2\Oc3ccccc3N2CCCS(=O)(=O)O)C(=O)N(CCCC)C1=S`: the IC50 is greater than 100 µM in data set [1] and 16 µM in the data set with HeLa [2].

Regarding `COc1ccc(-c2cc3c(s2)c2sc(-c4ccc(/C=C5\SC(=S)N(CC(=O)O)C5=O)s4)cc2n3C(C)(C)C)cc1`, the IC50 in data set [1] amounted to 63.9 µM; in the data set with HeLa [2] it was 5.7 µM. Moreover, in [6], the result was inactive.

On to `CN(C)c1ccc(-c2cc3c(s2)c2sc(-c4ccc(C=O)s4)cc2n3C(C)(C)C)cc1`, for which the values for the IC50 (in data set [1]; in the data set on HeLa [2]) were greater than 10 µM and 2.5 µM, respectively. Also, in [6], the outcome was inactive.

Turning to `CC(C)(C)n1c2cc(-c3ccc(N(c4ccccc4)c4ccccc4)cc3)sc2c2sc(-c3ccc(/C=C4\SC(=S)N(CC(=O)O)C4=O)s3)cc21`, the IC50 in [1] is 60.2 µM; in the data set on HeLa [2], 17.1 µM. The outcome in data set [6] was inactive.

Turning to `CN(C)c1ccc(-c2cc3c(s2)c2sc(-c4ccc(/C=C(\C#N)C(=O)O)s4)cc2n3C(C)(C)C)cc1`, the IC50 in [1] is 15.5 µM; with HeLa [2] it was 0.6 µM. For the same compound, the result in data set [6] was Active.

As for `CN(C)c1ccc(-c2cc3c(s2)c2sc(-c4ccc(/C=C5\SC(=S)N(CC(=O)O)C5=O)s4)cc2n3C(C)(C)C)cc1`, the IC50 in [1] is greater than 100 µM; with HeLa [2], 12.1 µM. The outcome in data set [6] was inactive.

Consider `COc1ccc(-c2cc3c(s2)c2sc(-c4ccc(C=O)s4)cc2n3C(C)(C)C)cc1`, for which the IC50 is 68.6 µM in data set [1] and 3.8 µM in the data set on HeLa [2]. Besides, the result in [6] was inactive.

On to `COc1ccc(-c2cc3c(s2)c2sc(-c4ccc(/C=C(\C#N)C(N)=O)s4)cc2n3C(C)(C)C)cc1`, for which the half-maximal inhibitory concentration (IC50) came to 15.7 µM in [1] and 0.56 µM with HeLa [2]. The outcome in data set [6] was Active.

Consider `CC(C)(C)n1c2cc(-c3ccc(N(c4ccccc4)c4ccccc4)cc3)sc2c2sc(-c3ccc(/C=C(\C#N)C(=O)O)s3)cc21`, for which the IC50 (in data set [1]; in the data set on HeLa [2]) was greater than 100 µM in each case. Moreover, the outcome in [6] was inactive.

Regarding `CC(C)(C)n1c2cc(-c3ccc(N(c4ccccc4)c4ccccc4)cc3)sc2c2sc(-c3ccc(/C=C(\C#N)C(N)=O)s3)cc21`, the IC50 (in [1]; with HeLa [2]) was greater than 100 µM each time. Besides, the result in [6] was inactive.

Consider `CN(C)c1ccc(-c2cc3c(s2)c2sc(-c4ccc(/C=C(\C#N)C(N)=O)s4)cc2n3C(C)(C)C)cc1`, for which the IC50 was 54 µM in data set [1] and 5 µM with HeLa [2]. Moreover, in data set [6], the result was inactive.

On to `CC(C)(C)n1c2cc(-c3ccc(N(c4ccccc4)c4ccccc4)cc3)sc2c2sc(-c3ccc(C=O)s3)cc21`, for which the results for the half-inhibitory concentration (IC50) (in data set [1]; in the data set with HeLa [2]) were 67 µM and 45 µM, respectively. Further, in [6], the outcome was inactive.

For `N#C/C(=C\c1ccc(-c2ccc(-c3ccc(N(c4ccccc4)c4ccccc4)cc3)s2)s1)C(=O)O`, the IC50 in [1] stood at 21.9 µM; in the data set with HeLa [2], 0.21 µM; with HEK293 it was 0.16 µM. Also, in data set [4], the half-inhibitory concentration (IC50) at 48 h was greater than 10 µM. Further, the cytotoxicity at 48 h, 10 µM in data set [5] was 32%.

As to `C=CC1=C(C)c2cc3[nH]c(cc4nc(cc5[nH]c(cc1n2)c(C)c5C=C)C(C)=C4CCC(=O)O)c(CCC(=O)O)c3C`, the IC50 amounted to 12.5 µM in data set [1] and 0.75 µM with HeLa [2].
